{"source": "paper PMC12282411", "about": "(Virologica Sinica, 2025)", "key": {"DENV 2 [1]": {"system": "DENV 2", "experiment": "microbe, parasite or virus in culture", "type": "cell-based", "conditions": "for EC50: Dengue virus, BHK-21, 48 h, read-out: EC50 (BHK-21 μM); for SI (CC50/EC50): selective index, BHK-21 CC50 / BHK-21 EC50"}, "DENV 2 [2]": {"system": "DENV 2", "experiment": "Antiviral assay on Huh 7 cells", "type": "cell-based", "conditions": "Dengue virus, Huh-7, 48 h, read-out: EC50 (Huh 7 μM)", "method_in_brief": "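Huh 7 cells were seeded at 4×10^4/well and grown overnight at 37 °C, 5% CO₂. Test compound was serially diluted threefold from 50 µM in DMEM with 2% FBS and added to cells for 1 h. DENV 2 was added at MOI 1 for 1 h, then the inoculum was removed, cells washed with PBS, and compound re-added. After two days, supernatant viral RNA was quantified by one-step SYBR RT-qPCR against an NS5A standard curve.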"}, "NS2B-NS3pro": {"molecular_target": "T1, NS2B-NS3pro (Dengue virus type 2, UniProt P29990, M1488V)", "T1 sequence (P29990 with tags, fused parts or gaps T1441G/I1442G/L1443G/I1444G/R1445S/T1446G/DEL1448-1473/Q1474G/R1475G/M1488V)": "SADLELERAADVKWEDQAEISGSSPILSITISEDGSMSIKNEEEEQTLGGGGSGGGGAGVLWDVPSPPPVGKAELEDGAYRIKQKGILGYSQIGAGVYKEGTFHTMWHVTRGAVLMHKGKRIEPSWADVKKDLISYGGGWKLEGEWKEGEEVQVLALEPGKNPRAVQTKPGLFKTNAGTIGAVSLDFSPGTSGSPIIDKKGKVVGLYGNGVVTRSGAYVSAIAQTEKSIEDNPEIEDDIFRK", "type": "binding, DENV 2", "conditions": "SPR"}, "DENV 2 [3]": {"system": "DENV 2", "experiment": "DENV 2 challenge of AG129 mice", "type": "in vivo", "conditions": "for viral copy numbers in the spleen and liver: i.g., two days post infection, Fig. 2F"}, "Pharmacokinetics in rats": {"experiment": "Pharmacokinetics in rats", "type": "in vivo, Sprague-Dawley rats", "conditions": "SD rats, i.v. as a reference", "method_in_brief": "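Male Sprague-Dawley rats (180–220 g), three per group, were fasted overnight. Test compound was dosed i.g. at 20 mg/kg as a suspension in 0.4% sodium carboxymethylcellulose, or i.p. dissolved by sonication in 10% DMSO/40% PEG 300/5% Tween 80/45% saline. Jugular plasma was sampled repeatedly up to 36 h. Samples were mixed with diclofenac sodium, precipitated with acetonitrile, and analysed by LC-MS/MS. Parameters were derived by non-compartmental analysis.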"}, "DENV 2 [4]": {"system": "DENV 2", "experiment": "Time-of-addition assay", "type": "cell-based", "conditions": "BHK-21 cells", "method_in_brief": "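The assay used BHK-21 cells seeded overnight. In the treatment-mode arms, cells were infected at MOI 0.1 for 0–1 h, with compound applied as virus pretreatment for 1 h, cell pretreatment (–1–0 h), post-infection (1–46 h) or full-time (–1–46 h). In the addition-time arms, infection was at MOI 1 for 1 h, with compound added at 0–36 h. Readout at 48 h was supernatant RT-qPCR and IFA, with DMSO and ribavirin as controls.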"}, "ZIKV NS2B-NS3pro": {"molecular_target": "T2, ZIKV NS2B-NS3pro (Zika virus, UniProt Q32ZE1)", "T2 sequence (Q32ZE1 with tags, fused parts or gaps DEL1464-1489/Y1490G/V1491G/Y1492G/V1493G/K1494S/T1495G/K1497G/R1498G)": "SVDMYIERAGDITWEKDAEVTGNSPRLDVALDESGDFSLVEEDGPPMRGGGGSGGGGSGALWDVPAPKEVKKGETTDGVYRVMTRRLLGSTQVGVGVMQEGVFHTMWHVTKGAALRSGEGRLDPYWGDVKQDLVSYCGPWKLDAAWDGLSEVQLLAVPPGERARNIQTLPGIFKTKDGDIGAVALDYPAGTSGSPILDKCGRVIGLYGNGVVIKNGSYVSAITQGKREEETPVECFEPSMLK", "experiment": "FRET assay on ZIKV NS2B-NS3pro", "type": "biochemical"}, "DENV 2 NS2B-NS3pro": {"molecular_target": "T3, DENV 2 NS2B-NS3pro (Dengue virus type 2, UniProt P29990)", "T3 sequence (P29990 with tags, fused parts or gaps T1441G/I1442G/L1443G/I1444G/R1445S/T1446G/DEL1448-1473/Q1474G/R1475G)": "T1 sequence (P29990 with tags, fused parts or gaps T1441G/I1442G/L1443G/I1444G/R1445S/T1446G/DEL1448-1473/Q1474G/R1475G/M1488V) with V70M", "experiment": "Enzyme kinetic analysis", "type": "biochemical"}, "Water solubility": {"experiment": "Water solubility", "type": "physicochemical"}}, "note": "Changes are numbered by the printed parent chain. Counter-ions that a name gives are not always drawn."}
{"molecule": "CCOC(=O)c1ccc(C#Cc2ccc3c(c2)C(C)(C)CCS3)nc1", "note": "[AGN190168]", "values": [{"measurement": "EC50", "setting": "DENV 2 [1]", "result": 10900, "unit": "nM"}, {"measurement": "SI (CC50/EC50)", "setting": "DENV 2 [1]", "result": 24.15}, {"measurement": "EC50", "setting": "DENV 2 [2]", "result": 107, "unit": "nM"}]}
{"molecule": "NC(=NCc1ccccc1)NC(=O)c1nc(Cl)c(N)nc1N", "note": "[Benzamil hydrochloride]", "values": [{"measurement": "EC50", "setting": "DENV 2 [1]", "result": 368, "unit": "nM"}, {"measurement": "SI (CC50/EC50)", "setting": "DENV 2 [1]", "result": 120.85}, {"measurement": "SI (CC50/EC50)", "setting": "DENV 2 [1]; listed as benzamil hydrochloride", "result": "greater than 100"}, {"measurement": "EC50", "setting": "DENV 2 [2]", "result": 2620, "unit": "nM"}, {"measurement": "binding affinity on NS2B-NS3pro", "setting": "NS2B-NS3pro", "result": "almost no binding affinity"}]}
{"molecule": "CC1=NN(c2ccc(C)c(C)c2)C(=O)/C1=N\\Nc1cccc(-c2cccc(C(=O)O)c2)c1O", "note": "[Eltrombopag]", "values": [{"measurement": "EC50", "setting": "DENV 2 [1]", "result": 316, "unit": "nM"}, {"measurement": "EC50", "setting": "DENV 2 [2]", "result": 1460, "unit": "nM"}, {"measurement": "viral copy numbers in the liver, spleen, and kidney", "setting": "DENV 2 [3]; 10 or 20 mg/kg, i.g. or i.p., two days post challenge, Fig. 3C", "result": "reduced the viral copy numbers in the liver, spleen, and kidney in a dose-dependent manner"}, {"measurement": "decrease of viral loads in spleen", "setting": "DENV 2 [3]; DENV 2 at 10^7 TCID50", "result": "more than 1 log"}, {"measurement": "expression of TNF-α and IL-6 in the blood", "setting": "DENV 2 [3]; RT-qPCR, Fig. 3D", "result": "inhibited the expression of TNF-α and IL-6"}, {"measurement": "viral copy numbers in the spleen and liver", "setting": "DENV 2 [3]", "result": "significantly reduced"}, {"measurement": "inhibitory effect on viral copies by delivery route", "setting": "DENV 2 [3]; i.p. compared with i.g., Fig. 3C", "result": "stronger inhibitory effect when delivered via i.p."}, {"measurement": "pharmacokinetics i.p. compared with i.g.", "setting": "Pharmacokinetics in rats", "result": "better absorption, distribution, and clearance"}, {"measurement": "inhibition on addition at 36 h or later", "setting": "DENV 2 [4]; MOI = 1, RT-qPCR at 48 h", "result": "reduced inhibition"}, {"measurement": "time of addition following DENV 2 infection with effective inhibition", "setting": "DENV 2 [4]; MOI = 1, RT-qPCR at 48 h", "result": "≤ 24", "unit": "h"}, {"measurement": "inhibition when added at the post-infection stage versus full-time treatment", "setting": "DENV 2 [4]; RT-qPCR at 48 h", "result": "comparable inhibition"}, {"measurement": "effect on the viruses and cells themselves (pretreatment modes)", "setting": "DENV 2 [4]; pretreatment of virus or of cell", "result": "negligible effect"}, {"measurement": "IC50", "setting": "ZIKV NS2B-NS3pro", "result": 29800, "unit": "nM"}, {"measurement": "reversibility of binding to DENV2 NS2B-NS3pro", "setting": "DENV 2 NS2B-NS3pro; varying NS2B-NS3pro, fixed substrate 20 μM, eltrombopag 0, 10 and 20 μM", "result": "reversibly binds"}, {"measurement": "mode of inhibition with respect to substrate", "setting": "DENV 2 NS2B-NS3pro; varying substrate, NS2B-NS3pro 300 nM, Vmax changes, Km unchanged", "result": "substrate-non-competitive manner"}, {"measurement": "water solubility", "setting": "Water solubility", "result": "poorly water-soluble"}]}
{"molecule": "Cc1cc(-c2ccc(/N=N/c3ccc4c(S(=O)(=O)O)cc(S(=O)(=O)O)c(N)c4c3O)c(C)c2)ccc1/N=N/c1ccc2c(S(=O)(=O)O)cc(S(=O)(=O)O)c(N)c2c1O", "note": "[Evans Blue]", "values": [{"measurement": "EC50", "setting": "DENV 2 [1]", "result": 4850, "unit": "nM"}, {"measurement": "SI (CC50/EC50)", "setting": "DENV 2 [1]", "result": 49.98}, {"measurement": "EC50", "setting": "DENV 2 [2]", "result": 337, "unit": "nM"}]}
{"molecule": "COC(=O)N[C@H](C(=O)N1CC2(CC2)C[C@H]1c1nc(-c2ccc3c(c2)C(F)(F)c2cc(-c4ccc5[nH]c([C@@H]6[C@H]7CC[C@H](C7)N6C(=O)[C@@H](NC(=O)OC)C(C)C)nc5c4)ccc2-3)c[nH]1)C(C)C", "note": "[GS-5885]", "values": [{"measurement": "EC50", "setting": "DENV 2 [1]", "result": 3320, "unit": "nM"}, {"measurement": "EC50", "setting": "DENV 2 [2]", "result": 529, "unit": "nM"}, {"measurement": "viral copy numbers in the spleen and liver", "setting": "DENV 2 [3]", "result": "no effect"}]}
{"molecule": "COC(=O)N[C@H](C(=O)N1CCC[C@H]1c1nc(-c2ccc3c(c2)O[C@@H](c2ccccc2)n2c-3cc3cc(-c4c[nH]c([C@@H]5CCCN5C(=O)[C@@H](NC(=O)OC)C(C)C)n4)ccc32)c[nH]1)C(C)C", "note": "[MK-8742]", "values": [{"measurement": "EC50", "setting": "DENV 2 [1]", "result": 45.9, "unit": "nM"}, {"measurement": "EC50", "setting": "DENV 2 [2]", "result": 161, "unit": "nM"}, {"measurement": "viral copy numbers in the spleen and liver", "setting": "DENV 2 [3]", "result": "no effect"}]}
{"molecule": "C#CCC(Cc1cnc2nc(N)nc(N)c2n1)c1ccc(C(=O)N[C@@H](CCC(=O)O)C(=O)O)cc1", "note": "(stereo partly drawn) [Pralatrexate]", "values": [{"measurement": "EC50", "setting": "DENV 2 [1]", "result": "< 7.6", "unit": "nM"}, {"measurement": "SI (CC50/EC50)", "setting": "DENV 2 [1]", "result": ">13684.21"}, {"measurement": "SI (CC50/EC50)", "setting": "DENV 2 [1]; listed as pralatrexate", "result": "greater than 100"}, {"measurement": "EC50", "setting": "DENV 2 [2]", "result": "< 70", "unit": "nM"}, {"measurement": "binding affinity on NS2B-NS3pro", "setting": "NS2B-NS3pro", "result": "almost no binding affinity"}]}
{"molecule": "NC(=O)c1ncn([C@@H]2O[C@H](CO)[C@@H](O)[C@H]2O)n1", "note": "[Ribavirin]", "values": [{"measurement": "time of addition following DENV 2 infection with effective inhibition", "setting": "DENV 2 [4]; MOI = 1, RT-qPCR at 48 h", "result": "≤ 12", "unit": "h"}]}
